# Results reported in ChEMBL document CHEMBL4190247, “Monastrol, a 3,4-dihydropyrimidin-2(1H)-thione, as structural scaffold for the development of modulators for GHB high-affinity binding sites and α1β2δ GABAA receptors” (Eur J Med Chem, 2017).
# Activity calls are given as the source filed them. No cut-off for these calls is given here.
# Key:
# [1] = organism: Rattus norvegicus; test: Modulation of [3H]NCS-382 binding to alpha4betadelta GABAA receptor in rat cortical membranes after 1 hr by TopCount scintillation counting method; type: cell membranes
# How it was run: (§1)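 Rat cortical membrane homogenate (50-70 µg protein per well) incubated with 16 nM [³H]NCS-382 and increasing analogue concentrations, 1 hr at 0-4 °C. Bound ligand collected by rapid filtration on GF/C filters and counted by scintillation. Single-point screen at 100 µM; cooperativity factor (α) and modulator Kb obtained by curve fitting. Triplicates, at least three independent experiments.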
# [2] = organism: Rattus norvegicus; test: Modulation of [3H]NCS-382 binding to alpha4betadelta GABAA receptor in rat cortical membranes assessed as [3H]NCS-382 binding at 100 uM after 1 hr by TopCount scintillation counting method relative to control; type: cell membranes; how it was run: as §1
# [3] = target: GABA-A receptor; alpha-1/beta-2/gamma-2 (Homo sapiens) (UniProt P14867+P47870+P18507); test: Modulation of human alpha1beta2gamma2S GABAA receptor expressed in Xenopus laevis oocytes assessed as increase in GABA-induced current at 1 mM at -60 mV holding potential by two-electrode voltage clamp electrophysiology method; type: cell-based
# How it was run: (§2)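 cRNA for human α1β2 (1:1) or α1β2γ2S (5:1:5) subunits injected into X. laevis oocytes (0.9–1.8 ng) and stored at 18 °C in Barth's solution, pH 7.5. Two-electrode voltage clamp in perfused recording solution at pH 7.4. Test compound at 1 mM applied with 1 mM GABA. Currents normalized and given as fold potentiation.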
# [4] = target: GABA-A receptor; GABA-A site (alpha1/beta2 interface) (Homo sapiens) (UniProt P14867+P47870); test: Modulation of human alpha1beta2 GABAA receptor expressed in Xenopus laevis oocytes assessed as increase in GABA-induced current at 1 mM at -60 mV holding potential by two-electrode voltage clamp electrophysiology method; type: cell-based; how it was run: as §2
# [5] = target: T1, Gamma-aminobutyric acid receptor subunit alpha-1/beta-2/delta (Homo sapiens) (UniProt P14867+P47870+O14764); test: (§3) Modulation of human alpha1beta2delta GABAA receptor expressed in Xenopus laevis oocytes assessed as increase in GABA-induced current at 1 mM at -60 mV holding potential by two-electrode voltage clamp electrophysiology method relative to control; type: cell-based
# How it was run: (§4)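 X. laevis oocytes injected with 0.9–1.8 ng cRNA for human α1, β2 and δ subunits (5:1:5) and stored at 18 °C in Barth's solution, pH 7.5. Two-electrode voltage clamp with 3 M KCl electrodes (~2–4 MΩ), perfused with recording solution at pH 7.4. Compound co-applied with 1 mM GABA. Initial and rebound currents expressed as fold increase over the 1 mM GABA response, mean ± S.E.M.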
# [6] = target: T1, Gamma-aminobutyric acid receptor subunit alpha-1/beta-2/delta (Homo sapiens); test: as §3, with “current by measuring rebound current” for “current”, “potential measured after termination of compound application” for “potential”; type: cell-based; how it was run: as §4
# [7] = target: T1, Gamma-aminobutyric acid receptor subunit alpha-1/beta-2/delta (Homo sapiens); test: Agonist activity at human alpha1beta2delta GABAA receptor expressed in Xenopus laevis oocytes assessed as increase in current amplitude at 1 mM at -60 mV holding potential by two-electrode voltage clamp electrophysiology method; type: cell-based; how it was run: as §4
# [8] = target: T1, Gamma-aminobutyric acid receptor subunit alpha-1/beta-2/delta (Homo sapiens); test: as §3, with “by measuring rebound current” for “at 1 mM”, “potential measured after termination of compound application” for “potential”; type: cell-based; how it was run: as §4
Structure (SMILES),Kb [1],%max [2],further results
CCOC(=O)C1=C(C)N(Cc2ccccc2)C(=S)NC1c1cccc(O)c1 (stereo not given),inactive,inactive,–
CCOC(=O)C1=C(C)N(C)C(=S)N(C)C1c1cccc(O)c1 (stereo not given),inactive,inactive,–
CCCC1=C(C(=O)OCC)C(c2cccc(O)c2)NC(=S)N1 (stereo not given),–,198%,–
CCOC(=O)C1=C(c2ccccc2)NC(=S)NC1c1cccc(O)c1 (stereo not given),inactive,inactive,–
COC(=O)C1=C(C)NC(=S)NC1c1cccc(O)c1 (stereo not given),–,194%,pKb [1]: 3.46; Activity [3]: inactive; Activity [4]: inactive; fold change (FC) [5]: 1.3; Activity [6]: Active; Activity [7]: inactive
CCN(CC)C(=O)C1=C(C)NC(=S)NC1c1cccc(O)c1 (stereo not given),inactive,inactive,–
CCOC(=O)C1=C(C)NC(=S)NC1c1ccnn1C (stereo not given),inactive,inactive,–
CCOC(=O)C1=C(C)NC(=S)NC1c1cccc(O)c1 (stereo not given),–,185%,Activity [8]: Dose-dependent effect; pKb [1]: 3.96; Activity [3]: inactive; Activity [4]: inactive; fold change (FC) [5]: 2.9; Activity [7]: inactive
CCOC(=O)C1=C(CC)NC(=S)NC1c1cccc(O)c1 (stereo not given),–,245%,pKb [1]: 3.98; Activity [3]: inactive; Activity [4]: inactive; fold change (FC) [5]: 1.4; Activity [6]: Active; Activity [7]: inactive
CCOC(=O)C1=C(C)N(c2ccccc2)C(=S)NC1c1cccc(O)c1 (stereo not given),inactive,inactive,–
CCOC(=O)C1=C2CCCN2C(=S)NC1c1cccc(O)c1 (stereo not given),inactive,inactive,–
CCCCN1C(=S)NC(c2cccc(O)c2)C(C(=O)OCC)=C1C (stereo not given),inactive,inactive,–
CCOC(=O)C1=C(C)N(CC)C(=S)NC1c1cccc(O)c1 (stereo not given),–,130%,–
CCOC(=O)C1=C(C)NC(=S)NC1c1cn(-c2ccccc2)nn1 (stereo not given),inactive,inactive,–
CCOC(=O)C1=C(C)NC(=S)NC1c1cc(O)cc(O)c1 (stereo not given),–,247%,pKb [1]: 3.83
CC1=C(C(=O)O)C(c2cccc(O)c2)NC(=S)N1 (stereo not given),inactive,inactive,–
CCOC(=O)C1=C(C)NC(=O)NC1c1cccc(O)c1 (stereo not given),inactive,inactive,Activity [3]: inactive; Activity [4]: inactive; fold change (FC) [5]: 6.2; Activity [7]: inactive
CCOC(=O)C1=C(C)NC(=S)NC1c1ccc(O)c(O)c1 (stereo not given),–,246%,pKb [1]: 3.68; Activity [3]: inactive; Activity [4]: inactive; fold change (FC) [5]: 2.7; Activity [6]: Active; Activity [7]: inactive
CCOC(=O)C1=C(C)NC(=S)NC1c1ccc(O)cc1 (stereo not given),inactive,inactive,–
CC1=C(C(=O)OCc2ccccc2)C(c2cccc(O)c2)NC(=S)N1 (stereo not given),inactive,inactive,–

Structure (SMILES),Kb [1],%max [2],further results
CCOC(=O)C1=C(C)N=C(S)NC1c1cccc([N+](=O)[O-])c1 (stereo not given),inactive,inactive,–
CCC(=O)C1=C(CC)NC(=S)NC1c1cccc(O)c1 (stereo not given),–,130%,–
CCOC(=O)C1=C(C)NC(=S)NC1c1cccc(Cl)c1 (stereo not given),inactive,inactive,–
CCOC(=O)C1=C(C)NC(=S)NC1c1ccc(C)cc1 (stereo not given),inactive,inactive,–
CC(=O)C1=C(C)NC(=S)NC1c1cccc(O)c1 (stereo not given),–,130%,–
CCOC(=O)C1=C(C)NC(=S)NC1c1cccc(F)c1 (stereo not given),inactive,inactive,–
CCOC(=O)C1=C(C)NC(=S)NC1c1ccccc1 (stereo not given),inactive,inactive,–
CCOC(=O)C1=C(C)N=C(S)NC1C (stereo not given),inactive,inactive,–
COC(=O)C1=C(C)N(C)C(=S)NC1c1cccc(O)c1 (stereo not given),inactive,inactive,–
CCOC(=O)C1=C(C)N(C)C(=S)NC1c1cccc(O)c1 (stereo not given),87 µM,177%,pKb [1]: 4.06; Activity [3]: inactive; Activity [4]: inactive; fold change (FC) [5]: 3.1; Activity [6]: Active; Activity [7]: inactive
COC(=O)C1=C(C)NC(=O)NC1c1ccccc1 (stereo not given),inactive,–,Activity [3]: inactive; Activity [4]: inactive; fold change (FC) [5]: 5.9; Activity [7]: inactive
CCOC(=O)C1=C(C)NC(=S)NC1c1cccc(C)c1 (stereo not given),inactive,inactive,–
CCOC(=O)C1=C(C)NC(=S)N[C@@H]1c1cccc(O)c1,–,171%,pKb [1]: 3.48
CCOC(=O)C1=C(C(C)(C)C)NC(=S)NC1c1cccc(O)c1 (stereo not given),–,130%,–
CCOC(=O)C1=C(C)NC(=S)NC1c1cccnc1 (stereo not given),inactive,inactive,–
CCOC(=O)C1=C(C)NC(=S)NC1c1cccc(OC)c1 (stereo not given),inactive,inactive,–
CCOC(=O)C1=C(C)NC(=O)NC1c1ccccc1 (stereo not given),inactive,inactive,–
CCOC(=O)C1=C(C)NC(=S)N[C@H]1c1cccc(O)c1,–,208%,pKb [1]: 3.95
CCOC(=O)C1=C(C(C)C)NC(=S)NC1c1cccc(O)c1 (stereo not given),–,130%,–
